ChEMBL document CHEMBL1144684, “Evaluation of a series of naphthamides as potent, orally active vascular endothelial growth factor receptor-2 tyrosine kinase inhibitors” (J Med Chem, 2008)
Calls of active or inactive are those of the source. The calls are words filed in the database; no cut-off is given here.

How the values were obtained:
Liver microsomes [1] = test: Metabolic stability assessed as covalent binding in absence of NADPH in rat liver microsomes at 10 uM after 1 hr; assay type: ADME, Microsome
Procedure, shortened: (§1)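 14C-labelled compound at 10 µM with human or rat liver microsomes (1 mg/mL) in 0.1 M potassium phosphate pH 7.4, with or without 1 mM NADPH and 1 mM glutathione, 60 min; quenched with ice-cold acetonitrile. Pellet washed with 80% methanol and ethanol/ether, solubilized, protein by BCA, radioactivity by scintillation counting.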

Liver microsomes [2] = test: Metabolic stability assessed as covalent binding in presence of NADPH in human liver microsomes at 10 uM after 1 hr; assay type: ADME, Microsome; procedure, shortened: as §1
[3] = Volume of distribution at steady state in Sprague-Dawley rat at 1 mg/kg, iv; assay type: ADME, organism-based; parameters: dose 1 mg/kg, route intravenous; details: in vivo, read-out: Vdss
Procedure, shortened: (§2)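 Male Sprague–Dawley rats given 1 mg/kg iv via femoral vein as DMSO solution or 10 mg/kg by oral gavage as OraPlus suspension, pH adjusted to 2.0–2.2 with methanesulfonic acid. Serial jugular blood over 12–24 h; plasma protein-precipitated with acetonitrile, quantified by LC-MS/MS (MRM) with internal standard; noncompartmental parameters.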

HUVEC [4] = test: Inhibition of bFGF-induced proliferation of HUVEC; assay type: functional, cell-based; details: Homo sapiens
Procedure, shortened: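 HUVEC seeded at 3000/well in DMEM with 10% FBS, 22 h; 2 h preincubation with serial compound dilutions, then 50 ng/mL VEGF or 20 ng/mL bFGF for 72 h at 37 °C. Freeze–thaw, CyQuant DNA dye read-out; IC50 by four-parameter logistic fit, averaged over ≥2 experiments.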

[5] = AUC (0 to infinity) in Sprague-Dawley rat at 2 mg/kg, po; assay type: ADME, organism-based; parameters: time infinity, dose 2 mg/kg, route oral; details: plasma
Procedure, shortened: (§3)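 Male Sprague–Dawley rats dosed iv via femoral vein as DMSO solution (1 or 0.5 mg/kg) or po by gavage as OraPlus suspension (pH 2.0–2.2 with methanesulfonic acid; 10 or 2 mg/kg). Serial jugular blood over 12–24 h; plasma acetonitrile precipitation, LC-MS/MS (MRM) with internal standard; noncompartmental parameters.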

Aurora kinase A = target: T1, Aurora kinase A (Homo sapiens, UniProt O14965); test: Inhibition of Aurora A
T1 sequence (O14965 whole entry): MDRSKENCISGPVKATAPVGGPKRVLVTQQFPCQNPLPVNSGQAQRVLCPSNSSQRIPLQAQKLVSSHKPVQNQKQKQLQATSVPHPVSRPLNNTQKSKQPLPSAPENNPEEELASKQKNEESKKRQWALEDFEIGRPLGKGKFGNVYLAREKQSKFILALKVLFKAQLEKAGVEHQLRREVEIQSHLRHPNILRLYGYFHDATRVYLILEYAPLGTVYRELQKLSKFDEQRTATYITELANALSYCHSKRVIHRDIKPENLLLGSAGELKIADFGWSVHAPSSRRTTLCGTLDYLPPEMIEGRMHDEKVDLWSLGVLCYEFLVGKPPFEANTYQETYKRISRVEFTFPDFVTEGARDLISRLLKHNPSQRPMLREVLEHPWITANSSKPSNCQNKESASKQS

Rattus norvegicus = test: Inhibition of VEGF-induced angiogenesis in VEGF-soaked disk implanted in Sprague-Dawley rat cornea assessed as number of blood vessels intersecting the midpoint between disk and limbus after 7 days; assay type: functional; details: 168 h
[6] = target: Tyrosine-protein kinase Lck (Homo sapiens, UniProt P06239); test: Inhibition of Lck
Tyrosine-protein kinase Lck, sequence (P06239 whole entry): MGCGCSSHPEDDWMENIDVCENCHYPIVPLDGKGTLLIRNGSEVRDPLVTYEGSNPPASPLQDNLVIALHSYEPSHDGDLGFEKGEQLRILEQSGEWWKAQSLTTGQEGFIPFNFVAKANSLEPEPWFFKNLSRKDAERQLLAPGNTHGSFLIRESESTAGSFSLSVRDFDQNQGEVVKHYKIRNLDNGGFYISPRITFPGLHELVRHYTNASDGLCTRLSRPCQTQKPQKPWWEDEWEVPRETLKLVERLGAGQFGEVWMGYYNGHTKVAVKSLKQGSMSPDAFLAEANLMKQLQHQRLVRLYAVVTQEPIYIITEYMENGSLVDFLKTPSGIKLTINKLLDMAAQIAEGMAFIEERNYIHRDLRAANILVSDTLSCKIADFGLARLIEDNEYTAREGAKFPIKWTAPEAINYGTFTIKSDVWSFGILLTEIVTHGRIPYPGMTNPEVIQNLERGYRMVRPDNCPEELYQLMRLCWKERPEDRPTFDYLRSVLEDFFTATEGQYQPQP

Liver microsomes [7] = test: Metabolic stability assessed as covalent binding in presence of NADPH and GSH in rat liver microsomes at 10 uM after 1 hr; assay type: ADME, Microsome; procedure, shortened: as §1
[8] = Intrinsic clearance in human liver microsomes at 1 uM; assay type: ADME, Microsome; details: read-out: Stability
Procedure, shortened: (§4)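 Human or rat liver microsomes (0.25 mg protein/mL) with 1 mM NADPH, 2 mM MgCl2 in 50 mM potassium phosphate pH 7.4 at 37 °C; compound 1 µM final. Sampled 0–40 min into acetonitrile, LC-MS/MS; ln % remaining vs time slope gives T1/2; CLint = (0.693/T1/2)/0.25 mg/mL.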

Liver microsomes [9] = test: Metabolic stability assessed as covalent binding in absence of NADPH in human liver microsomes at 10 uM after 1 hr; assay type: ADME, Microsome; procedure, shortened: as §1
[10] = Cmax in VEGF-soaked disk implanted in Sprague-Dawley rat; assay type: ADME, organism-based; details: in vivo
[11] = target: Hepatocyte growth factor receptor (Homo sapiens, UniProt P08581); test: Inhibition of c-Met
[12] = target: Macrophage colony-stimulating factor 1 receptor (Homo sapiens) (UniProt P07333); test: Inhibition of c-fms
Macrophage colony-stimulating factor 1 receptor (Homo sapiens), sequence (P07333 whole entry): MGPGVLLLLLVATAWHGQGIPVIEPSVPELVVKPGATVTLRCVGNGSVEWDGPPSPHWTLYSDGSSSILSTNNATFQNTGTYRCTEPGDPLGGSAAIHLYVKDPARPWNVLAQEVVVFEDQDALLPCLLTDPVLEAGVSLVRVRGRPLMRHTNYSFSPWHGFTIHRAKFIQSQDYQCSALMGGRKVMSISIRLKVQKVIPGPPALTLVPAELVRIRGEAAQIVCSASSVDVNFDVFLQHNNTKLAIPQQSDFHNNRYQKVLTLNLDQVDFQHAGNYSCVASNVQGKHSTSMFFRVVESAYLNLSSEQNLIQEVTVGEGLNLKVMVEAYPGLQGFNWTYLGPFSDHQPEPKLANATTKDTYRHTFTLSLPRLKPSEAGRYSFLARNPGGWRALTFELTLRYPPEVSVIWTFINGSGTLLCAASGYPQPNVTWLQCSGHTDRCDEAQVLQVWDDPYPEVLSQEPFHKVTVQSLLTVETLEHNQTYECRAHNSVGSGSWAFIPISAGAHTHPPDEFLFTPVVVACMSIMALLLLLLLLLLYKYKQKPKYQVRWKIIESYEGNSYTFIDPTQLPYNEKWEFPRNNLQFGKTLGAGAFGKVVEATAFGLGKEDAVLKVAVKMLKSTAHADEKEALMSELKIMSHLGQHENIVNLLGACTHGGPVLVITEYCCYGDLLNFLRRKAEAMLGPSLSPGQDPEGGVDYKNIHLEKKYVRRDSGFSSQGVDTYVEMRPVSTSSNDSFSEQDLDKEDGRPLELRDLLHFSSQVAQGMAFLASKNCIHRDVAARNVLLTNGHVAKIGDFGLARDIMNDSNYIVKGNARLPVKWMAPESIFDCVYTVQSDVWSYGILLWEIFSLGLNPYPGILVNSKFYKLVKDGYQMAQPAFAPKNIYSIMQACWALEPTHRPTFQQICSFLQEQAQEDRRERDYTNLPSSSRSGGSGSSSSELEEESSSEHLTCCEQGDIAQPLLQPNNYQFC

[13] = Clearance in Sprague-Dawley rat at 1 mg/kg, iv; assay type: ADME, organism-based; parameters: dose 1 mg/kg, route intravenous; details: in vivo; procedure, shortened: as §3
HUVEC [14] = test: Selectivity of IC50 for VEGF-induced proliferation over IC50 for bFGF-induced proliferation of HUVEC; assay type: functional, Homo sapiens
Procedure, shortened: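 HUVECs were seeded at 3000 cells/well in DMEM/10% FBS with pen/strep and cultured for 22 h. They were preincubated 2 h with serially diluted compound, then stimulated with 50 ng/mL VEGF or 20 ng/mL bFGF for 72 h at 37 °C, 5% CO2. Cells were washed, frozen at -70 °C and stained with CyQuant. IC50s came from a four-parameter logistic fit, averaged over ≥2 experiments; the VEGF IC50 was compared against the bFGF IC50.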

HUVEC [15] = test: Inhibition of VEGF-induced proliferation of HUVEC; assay type: functional, cell-based; details: Homo sapiens
[16] = target: Vascular endothelial growth factor receptor 3 (Homo sapiens) (UniProt P35916); test: Inhibition of human VEGFR3
Aurora kinase B = Aurora kinase B (Homo sapiens, UniProt Q96GD4); test: Inhibition of Aurora B
Aurora kinase B, sequence (Q96GD4 whole entry): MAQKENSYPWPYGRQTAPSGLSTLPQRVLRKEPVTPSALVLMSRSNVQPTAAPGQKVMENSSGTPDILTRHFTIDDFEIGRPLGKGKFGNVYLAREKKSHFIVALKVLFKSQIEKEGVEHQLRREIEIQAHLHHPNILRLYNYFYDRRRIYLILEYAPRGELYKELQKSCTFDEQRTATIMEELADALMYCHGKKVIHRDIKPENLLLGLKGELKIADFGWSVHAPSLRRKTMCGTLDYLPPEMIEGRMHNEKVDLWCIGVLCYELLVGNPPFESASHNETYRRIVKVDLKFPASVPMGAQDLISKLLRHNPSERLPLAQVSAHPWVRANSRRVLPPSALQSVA

Liver microsomes [17] = test: Metabolic stability assessed as covalent binding in presence of NADPH in rat liver microsomes at 10 uM after 1 hr; assay type: ADME, Microsome; procedure, shortened: as §1
[18] = Cmax in Sprague-Dawley rat at 2 mg/kg, po; assay type: ADME, organism-based; parameters: dose 2 mg/kg, route oral; details: in vivo; procedure, shortened: as §3
Mus musculus [19] = test: Inhibition of VEGF-induced vascular permeability in HEK293 cells expressing mouse recombinant VEGF implanted in CD1 nu/nu mouse assessed as Matrigel plug at 3 mg/kg, po after 6 hrs; assay type: functional, organism-based; parameters: dose 3 mg/kg
Procedure, shortened: (§5)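 HEK293 cells expressing murine VEGF (or vector) suspended in Matrigel, injected sc ventrally into CD-1 nu/nu mice. At 24 h, single oral gavage dose as OraPlus suspension; 6 h later Evans blue quantified in 1 cm2 skin over plug; plasma level taken at 6 h; n = 5/group.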

[20] = AUC in VEGF-soaked disk implanted in Sprague-Dawley rat; assay type: ADME, organism-based; details: plasma
Angiopoietin-1 receptor = Angiopoietin-1 receptor (Homo sapiens, UniProt Q02763); test: Inhibition of Tie2
Angiopoietin-1 receptor, sequence (Q02763 whole entry): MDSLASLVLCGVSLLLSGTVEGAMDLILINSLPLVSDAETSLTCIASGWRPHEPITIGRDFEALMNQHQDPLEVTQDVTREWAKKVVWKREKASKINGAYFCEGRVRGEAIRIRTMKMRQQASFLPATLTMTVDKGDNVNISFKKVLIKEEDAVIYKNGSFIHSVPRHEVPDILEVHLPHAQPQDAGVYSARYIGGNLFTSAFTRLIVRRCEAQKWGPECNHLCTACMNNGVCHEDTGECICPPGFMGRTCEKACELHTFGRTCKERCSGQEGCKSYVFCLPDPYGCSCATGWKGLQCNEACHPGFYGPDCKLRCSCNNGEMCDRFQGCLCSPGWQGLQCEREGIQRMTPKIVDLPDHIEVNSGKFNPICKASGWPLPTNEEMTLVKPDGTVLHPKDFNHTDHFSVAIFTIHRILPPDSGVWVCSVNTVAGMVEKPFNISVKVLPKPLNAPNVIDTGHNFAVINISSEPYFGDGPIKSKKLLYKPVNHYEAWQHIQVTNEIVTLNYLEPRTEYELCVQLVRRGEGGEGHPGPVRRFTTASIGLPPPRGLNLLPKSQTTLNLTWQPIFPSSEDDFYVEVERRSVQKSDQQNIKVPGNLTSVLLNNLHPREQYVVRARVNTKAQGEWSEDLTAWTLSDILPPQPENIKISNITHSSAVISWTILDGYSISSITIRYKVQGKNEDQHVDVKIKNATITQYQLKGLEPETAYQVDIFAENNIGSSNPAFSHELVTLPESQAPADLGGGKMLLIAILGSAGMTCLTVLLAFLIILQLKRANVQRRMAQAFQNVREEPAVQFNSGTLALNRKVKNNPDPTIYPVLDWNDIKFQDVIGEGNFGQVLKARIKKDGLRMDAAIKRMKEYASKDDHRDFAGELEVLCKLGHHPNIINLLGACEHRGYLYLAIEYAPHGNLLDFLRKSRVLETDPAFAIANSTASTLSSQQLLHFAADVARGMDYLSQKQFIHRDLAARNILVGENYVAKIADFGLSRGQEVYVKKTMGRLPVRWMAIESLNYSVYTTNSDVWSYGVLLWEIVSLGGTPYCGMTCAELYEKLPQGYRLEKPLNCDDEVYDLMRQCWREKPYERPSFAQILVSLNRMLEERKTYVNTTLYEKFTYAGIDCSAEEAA

[21] = Tmax in Sprague-Dawley rat at 2 mg/kg, po; assay type: ADME, organism-based; parameters: dose 2 mg/kg, route oral; details: in vivo
Procedure, shortened: (§6)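 Male Sprague–Dawley rats dosed iv at 0.5 mg/kg as DMSO solution or po at 2 mg/kg as suspension in 100% OraPlus. Serial jugular blood, plasma LC-MS/MS quantitation, noncompartmental analysis.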

[22] = target: Vascular endothelial growth factor receptor 1 (Homo sapiens, UniProt P17948); test: Inhibition of human VEGFR1
Liver microsomes [23] = test: Metabolic stability assessed as covalent binding in presence of NADPH and GSH in human liver microsomes at 10 uM after 1 hr; assay type: ADME, Microsome; procedure, shortened: as §1
[24] = target: Vascular endothelial growth factor receptor 2 (Homo sapiens, UniProt P35968)
[25] = Oral bioavailability in Sprague-Dawley rat at 2 mg/kg; assay type: ADME, organism-based; details: in vivo; procedure, shortened: as §6
[26] = target: Mast/stem cell growth factor receptor Kit (Homo sapiens) (UniProt P10721); test: Inhibition of c-Kit
Mast/stem cell growth factor receptor Kit (Homo sapiens), sequence (P10721 whole entry): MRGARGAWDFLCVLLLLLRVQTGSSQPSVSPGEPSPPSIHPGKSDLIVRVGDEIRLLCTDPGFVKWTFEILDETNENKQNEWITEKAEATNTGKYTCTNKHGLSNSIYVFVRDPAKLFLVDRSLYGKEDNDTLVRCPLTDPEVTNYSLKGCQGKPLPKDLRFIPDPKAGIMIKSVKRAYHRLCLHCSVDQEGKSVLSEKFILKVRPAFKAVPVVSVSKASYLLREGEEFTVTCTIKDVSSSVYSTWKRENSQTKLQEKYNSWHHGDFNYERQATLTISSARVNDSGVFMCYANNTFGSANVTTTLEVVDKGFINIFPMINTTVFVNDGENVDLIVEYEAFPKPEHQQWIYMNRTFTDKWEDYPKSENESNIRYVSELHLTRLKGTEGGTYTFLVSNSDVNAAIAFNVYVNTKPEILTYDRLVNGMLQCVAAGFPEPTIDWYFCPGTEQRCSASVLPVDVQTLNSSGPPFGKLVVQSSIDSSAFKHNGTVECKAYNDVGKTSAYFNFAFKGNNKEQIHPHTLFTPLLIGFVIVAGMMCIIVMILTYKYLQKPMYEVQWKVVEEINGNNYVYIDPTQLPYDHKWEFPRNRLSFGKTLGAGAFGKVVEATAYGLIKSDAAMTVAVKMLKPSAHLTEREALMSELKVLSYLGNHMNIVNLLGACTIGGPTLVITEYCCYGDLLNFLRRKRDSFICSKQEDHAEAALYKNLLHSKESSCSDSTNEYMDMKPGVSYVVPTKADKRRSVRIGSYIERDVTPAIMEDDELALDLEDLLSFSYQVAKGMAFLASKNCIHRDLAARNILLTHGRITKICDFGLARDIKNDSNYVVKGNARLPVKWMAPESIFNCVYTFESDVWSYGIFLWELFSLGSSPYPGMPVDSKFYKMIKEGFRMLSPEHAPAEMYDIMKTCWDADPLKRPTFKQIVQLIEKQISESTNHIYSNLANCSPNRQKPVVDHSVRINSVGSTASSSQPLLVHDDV

[27] = Intrinsic clearance in rat liver microsomes at 1 uM; assay type: ADME, Microsome; details: read-out: Stability; procedure, shortened: as §4
[28] = target: Platelet-derived growth factor receptor alpha (Homo sapiens) (UniProt P16234); test: Inhibition of PDGFRalpha
Platelet-derived growth factor receptor alpha (Homo sapiens), sequence (P16234 whole entry): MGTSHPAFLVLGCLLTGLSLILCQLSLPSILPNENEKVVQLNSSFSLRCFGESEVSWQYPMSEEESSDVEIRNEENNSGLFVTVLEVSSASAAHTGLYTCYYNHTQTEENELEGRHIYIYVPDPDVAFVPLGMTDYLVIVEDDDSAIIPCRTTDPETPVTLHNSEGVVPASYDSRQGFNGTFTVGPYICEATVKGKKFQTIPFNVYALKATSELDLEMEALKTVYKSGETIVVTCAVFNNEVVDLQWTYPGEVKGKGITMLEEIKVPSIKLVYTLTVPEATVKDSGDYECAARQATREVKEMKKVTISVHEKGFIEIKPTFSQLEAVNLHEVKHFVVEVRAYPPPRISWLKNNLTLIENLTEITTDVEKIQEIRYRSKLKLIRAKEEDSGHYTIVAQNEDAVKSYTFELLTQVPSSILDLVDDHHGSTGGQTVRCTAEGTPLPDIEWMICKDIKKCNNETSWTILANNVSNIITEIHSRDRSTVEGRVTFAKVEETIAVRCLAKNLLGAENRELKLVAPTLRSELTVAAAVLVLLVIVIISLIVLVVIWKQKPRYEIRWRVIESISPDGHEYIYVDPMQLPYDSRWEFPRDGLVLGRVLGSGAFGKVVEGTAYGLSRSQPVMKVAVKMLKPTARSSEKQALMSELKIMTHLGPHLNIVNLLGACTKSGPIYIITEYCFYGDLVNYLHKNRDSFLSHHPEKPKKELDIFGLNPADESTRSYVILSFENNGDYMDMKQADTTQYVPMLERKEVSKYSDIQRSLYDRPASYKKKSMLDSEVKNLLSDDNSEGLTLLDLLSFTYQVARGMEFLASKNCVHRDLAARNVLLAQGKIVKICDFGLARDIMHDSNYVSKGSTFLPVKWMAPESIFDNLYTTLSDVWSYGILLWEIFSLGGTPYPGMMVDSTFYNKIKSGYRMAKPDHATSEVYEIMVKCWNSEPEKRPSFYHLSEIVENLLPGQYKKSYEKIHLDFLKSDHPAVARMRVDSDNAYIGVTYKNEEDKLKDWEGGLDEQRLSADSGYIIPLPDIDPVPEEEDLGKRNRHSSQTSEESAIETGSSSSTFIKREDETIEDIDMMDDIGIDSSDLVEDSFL

[29] = target: Tyrosine-protein kinase Lyn (Homo sapiens, UniProt P07948); test: Inhibition of Lyn
[30] = Half life in Sprague-Dawley rat at 1 mg/kg, iv; assay type: ADME, organism-based; parameters: dose 1 mg/kg, route intravenous; details: in vivo; procedure, shortened: as §3
[31] = Aqueous solubility in 0.01 N Hcl; assay type: physicochemical
[32] = target: Tyrosine-protein kinase ABL1 (Homo sapiens, UniProt P00519)
[33] = target: Tyrosine-protein kinase Fgr (Homo sapiens, UniProt P09769); test: Inhibition of FGR
[34] = Tmax in Sprague-Dawley rat at 10 mg/kg, po; assay type: ADME, organism-based; parameters: dose 10 mg/kg, route oral; details: in vivo; procedure, shortened: as §2
[35] = target: Receptor-type tyrosine-protein kinase FLT3 (Homo sapiens) (UniProt P36888); test: Inhibition of Flt3
[36] = Cmax in Sprague-Dawley rat at 10 mg/kg, po; assay type: ADME, organism-based; parameters: dose 10 mg/kg, route oral; details: in vivo; procedure, shortened: as §3
[37] = AUC (0 to infinity) in Sprague-Dawley rat at 10 mg/kg, po; assay type: ADME, organism-based; parameters: dose 10 mg/kg, route oral, time infinity; details: plasma; procedure, shortened: as §3
[38] = Oral bioavailability in Sprague-Dawley rat at 10 mg/kg; assay type: ADME, organism-based; details: in vivo; procedure, shortened: as §2
Mus musculus [39] = test: Inhibition of VEGF-induced vascular permeability in HEK293 cells expressing mouse recombinant VEGF implanted in CD1 nu/nu mouse assessed as Matrigel plug at 10 mg/kg, po after 6 hrs; assay type: functional, organism-based; parameters: dose 10 mg/kg; procedure, shortened: as §5

SMILES | Stability (Liver microsomes [1]) [pmol/mg/h] | Stability (Liver microsomes [2]) [pmol/mg/h] | Vd [3] [L/kg] | IC50 (HUVEC [4]) [nM] | IC50 (Aurora kinase A) [µM] | ED50 (Rattus norvegicus) [mg/kg] | IC50 [6] [nM] | Stability (Liver microsomes [7]) [pmol/mg/h] | microsomal CLint at 1 µM [8] [µL/min/mg] | Stability (Liver microsomes [9]) [pmol/mg/h] | Cmax [10] [nM] | IC50 [11] [µM] | Activity [12] | clearance [13] [mL/min/kg] | Selectivity ratio (HUVEC [14]) | IC50 (HUVEC [15]) [nM] | Activity [16] | IC50 (Aurora kinase B) [nM] | Stability (Liver microsomes [17]) [pmol/mg/h] | AUC [20] [µM·h] | further results
COCCNC(=O)c1cccc2cc(Oc3ccnc4cc(OC)c(OC)cc34)ccc12 | 125 | 321 | 1.13 | 1140 | 7.2 | 0.04 | 1200 | 1.6 | 32 | 125 | 40 | 20 | Active | 8.87 | >100 | 0.64 | Active | 130 | 353 | 0.52 | AUC(0-inf) [5]: 3770 ng·h/mL; Cmax [18]: 543 ng/mL; Cp (Mus musculus [19]): 0.2 µM; IC50 (Angiopoietin-1 receptor): 25 µM; Tmax [21]: 2 h; IC50 [22]: 73 nM; Stability (Liver microsomes [23]): 1.6 pmol/mg/h; IC50 [24]: 12 nM; bioavailability [25]: 99%; Activity [26]: Active; microsomal CLint at 1 µM [27]: 48 µL/min/mg; Activity [28]: Active; IC50 [29]: 275 nM; half-life [30]: 96 min; solubility [31]: > 200 µg/mL
COc1cc2nccc(Oc3ccc4c(C(=O)NC5CC5)cccc4c3)c2cc1OC | 1.5 | 357 | 1.04 | 170 | 2 | 0.01 | 330 | 153 | 31 | 1.5 | 20 | 20 | Active | 2.18 | >100 | 0.91 | Active | 118 | 60 | 0.32 | IC50 [32]: 466 nM; IC50 (Angiopoietin-1 receptor): 25 µM; Activity [22]: Active; Stability (Liver microsomes [23]): 153 pmol/mg/h; IC50 [33]: 396 nM; Tmax [34]: 2.5 h; Activity [35]: inactive; Activity [26]: Active; Cmax [36]: 6150 ng/mL; microsomal CLint at 1 µM [27]: 21 µL/min/mg; AUC(0-inf) [37]: 50200 ng·h/mL; Activity [28]: Active; IC50 [29]: 27 nM; bioavailability [38]: 66%; half-life [30]: 504 min; Cp (Mus musculus [39]): 1 µM; solubility [31]: > 200 µg/mL
